Measured values pooled from the literature.
Each line is one published result; the experiments were not run side by side.
Effect on: metabolic stability

Compound | host | matrix | concentration | pH | quantity | value
N#Cc1ccc(C[C@H](Nc2nnc(-c3cccc(F)c3)s2)C(=O)N2CCc3ccccc32)cc1 | rat | liver microsomes | 10 µM | pH 7.4 | microsomal CLint | 14.7 µL/min/mg
Cc1cc(S(=O)(=O)NC2CC(N3CCN(CC4CCN(c5ccc6c(c5F)n(C)c(=O)n6C5CCC(=O)NC5=O)CC4)CC3)C2)ccc1Nc1ncc(C(F)(F)F)c(N2CCCC(C)(O)C2)n1 (centres unmarked) | rat | liver microsomes | 1 µM | – | scaled CLint | < 21 mL/min/kg
CC(C)N(c1ccc(Cl)c(F)c1)c1ccc(NC(=O)CN(C)c2ccccc2N2CCCC2=O)cn1 | rat | hepatocytes | – | – | hepatocyte CLint | 62 µL/min/10⁶ cells
CCOCC(=O)N1CCC[C@H](C(=O)NCc2nc(-c3ccc(C)nc3)cs2)C1 | male Sprague-Dawley rat | liver microsomes | 0.5 µM | – | microsomal CLint | 19 µL/min/mg
C[C@]1(O)CCCN(c2nc(Nc3ccc(S(=O)(=O)N[C@@H]4CCN(CC5CCN(c6ccc(C7CCC(=O)NC7=O)cc6F)CC5)C[C@H]4F)cc3F)ncc2C(F)(F)F)C1 (some centres unmarked) | rat | liver microsomes | 1 µM | – | scaled CLint | < 21 mL/min/kg
CC(C)N(c1ccc(C#N)cc1)c1ccc(NC(=O)CN(C)c2ccccc2N2CCCC2=O)cn1 | rat | hepatocytes | – | – | hepatocyte CLint | 92 µL/min/10⁶ cells
CNc1ccc(C(N)=O)cn1 | male Wistar rat | hepatocytes | 1 µM | pH 7.4 | hepatocyte CLint | 2.9 µL/min/10⁶ cells
COCC(=O)N1CCC[C@H](C(=O)NCc2nc(-c3ccc(-c4ccccn4)cc3)cs2)C1 | male Sprague-Dawley rat | liver microsomes | 0.5 µM | – | microsomal CLint | 104 µL/min/mg
Cc1ccc(-c2nnc(N[C@@H](Cc3ccc(C#N)cc3)C(=O)N3CCc4ccccc43)o2)cc1 | rat | liver microsomes | 10 µM | pH 7.4 | microsomal CLint | 49.5 µL/min/mg
CN(CC(=O)Nc1ccc(N(C)c2ccc(Cl)c(F)c2)cc1)c1ccccc1N1CCCC1=O | rat | hepatocytes | – | – | hepatocyte CLint | 79 µL/min/10⁶ cells
C[C@H]1CN(c2ccc(C3CCC(=O)NC3=O)cc2F)CCN1CC12CCC(NS(=O)(=O)c3ccc(Nc4ncc(C(F)(F)F)c(N5CCC[C@](C)(O)C5)n4)c(F)c3)(CC1)CO2 (some centres unmarked) | rat | liver microsomes | 1 µM | – | scaled CLint | < 21 mL/min/kg
NCCCOCC(=O)N1CCC[C@H](C(=O)NCc2nc(-c3ccc(C4CC4)cc3)cs2)C1 | male Sprague-Dawley rat | liver microsomes | 0.5 µM | – | microsomal CLint | 15 µL/min/mg
CNS(=O)(=O)c1ccc(Nc2ncc3cc(Cl)c(=O)n(C4CCCC4)c3n2)c(C)c1 | rat | liver microsomes | 1 µM | – | scaled CLint | 70 mL/min/kg
COc1cc(-c2cc(C(C)=O)n3ccccc23)c(OC)cc1Cn1ccnc1 | rat | liver microsomes | 1 µM | pH 7.4 | scaled CLint | 145 mL/min/kg
CCONC(=O)N1CCC[C@H](C(=O)NCc2nc(-c3ccc(C#N)cc3)cs2)C1 | male Sprague-Dawley rat | hepatocytes | 0.5 µM | – | scaled CLint | 41 mL/min/kg
COc1cnc(Nc2cnnc3ccc(-c4ccc(N5CCN(C)CC5)cc4)cc23)nc1 | rat | hepatocytes | – | – | hepatocyte CLint | > 300 µL/min/10⁶ cells
COCC(=O)N1CCC[C@H](C(=O)NCc2nc(-c3ccc(C#N)cc3)cs2)C1 | male Sprague-Dawley rat | liver microsomes | 0.5 µM | – | scaled CLint | 30 mL/min/kg
Cc1cc(S(=O)(=O)N[C@]2(C)C[C@H](N3CCN(CC4CCN(c5ccc6c(c5F)n(C)c(=O)n6C5CCC(=O)NC5=O)CC4)CC3)C2)ccc1Nc1ncc(C(F)(F)F)c(N2CCC[C@](C)(O)C2)n1 (some centres unmarked) | rat | liver microsomes | 1 µM | – | scaled CLint | < 21 mL/min/kg
Cc1ccc(N(C)c2ccc(NC(=O)CN(C)c3cc(F)ccc3N3CCCC3=O)cc2)cc1 | rat | hepatocytes | – | – | hepatocyte CLint | 91 µL/min/10⁶ cells
CCOCC(=O)N1CC[C@@H](C)[C@H](C(=O)NCc2nc(-c3ccc(C)nc3)cs2)C1 (racemic) | male Sprague-Dawley rat | liver microsomes | 0.5 µM | – | microsomal CLint | 53 µL/min/mg
